From PubChem BioAssay
HCV core dimer: inhibitors of HCV core protein dimerization, primary screen, biochemical, TR-FRET, high-throughput; TR-FRET GST/Flag-core106 dimerization, 1536-well; inhibition, % at 5 µM; hit rate 0.33% among 300,000;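 active means inhibition above the mean of all tested compounds plus 3 SD, set per screening campaign, cut at about 45% in these data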
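Material: GST/Flag-tagged HCV core106 proteins. Incubation: 4 h, 22.5 °C incubation. Read-out basis: inhibition (%) from 671 over 617 nm ratio. Measured by: TR-FRET, excitation 340 nm, emission 617 and 671 nm.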
MLLE-PAM2 inh: inhibitors of PABP1 MLLE–PAM2 peptide binding, primary screen, biochemical, fluorescence polarization, FITC-PAM2, GST-MLLE; Polyadenylate-binding protein 1 (Homo sapiens), P11940; inhibition, % at 20 µM; hit rate 0.36% among 360,000; in the data active means inhibition above about 35%, passing the limit was not always enough;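 further: plate controls were DMSO wells with GST-MLLE for no effect and wells lacking GST-MLLE protein for full effect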
DNA FID counter-1: compounds displacing fluorescent DNA intercalator, primary screen, artefact control for HCV NS3 helicase inhibitor project, biochemical, FID fluorescence | DNA fluorescent intercalator displacement | inhibition, % at 7.9 µM | hit rate 0.17% among 290,000; in the data active means inhibition above about 37%;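 further: 0% = vehicle and 100% = reference compound; higher means more ethidium bromide displaced from hairpin DNA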
NS3 helicase inh: inhibitors of HCV NS3 helicase, primary screen, biochemical, Cy5 molecular beacon fluorescence; NS3 helicase DNA unwinding; inhibition, % at 10.9 µM; hit rate 0.56% among 290,000;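 active means inhibition above the mean of all tested compounds plus 3 SD, set per campaign, cut at about 35% in these data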;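 further: 0% = DMSO wells and 100% = thioflavine S control wells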
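Assay system – hepatitis C virus NS3 helicase domain fragment enzyme · Buffer or medium – MOPS pH 6.5, MgCl2, DTT, Tween20, BSA · Reagent – Cy5/quencher beacon DNA duplex and ATP to start · Compound – single 10.9 µM dose · Timing – 1 h at 25 °C · Technique – Cy5 beacon fluorescence read at start and 1 h · Measure – % inhibition of unwinding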
PABP polyA inh: PABP poly(A) RNA binding inhibitors, primary screen, biochemical, fluorescence polarization, uHTS. Polyadenylate-binding protein 1 (Homo sapiens), P11940. inhibition, % at 35 µM. hit rate 1% among 290,000;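 further: calls also rest on retests at 20 µM and on dose response follow-up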
eIF4H FP inh: human eIF4H binding inhibitors, primary screen, translation initiation inhibitor project, biochemical, uHTS, fluorescence polarization; hit rate 0.94% among 290,000; Eukaryotic translation initiation factor 4H (Homo sapiens), Q15056; eIF4H fluorescence polarization binding assay; inhibition, % at 35 µM;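 further: calls also rest on retests at 20 µM and on dose response follow-up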
NS3 helicase cf: HCV NS3 helicase inhibitors, retest, confirmation, biochemical, Cy5 molecular beacon fluorescence, triplicate; hit rate 31% among 1,600; shares compounds with NS3 helicase inh; NS3 helicase DNA unwinding; AID 1943, 2009; inhibition, % at 10.9 µM;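 active means inhibition above the mean of all tested compounds plus 3 SD, cutoff set per campaign, cut at about 36% in these data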
DNA FID counter-2: compounds displacing fluorescent DNA intercalator, artefact control for HCV NS3 helicase inhibitor project, biochemical, FID fluorescence, triplicate; shares compounds with NS3 helicase inh; DNA fluorescent intercalator displacement; inhibition, % at 7.9 µM; hit rate 4% among 1,600; in the data active means inhibition above about 37%;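 further: 0% = vehicle and 100% = reference compound; higher means more displacement of ethidium bromide from the DNA hairpin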
DNA FID DR: compounds displacing fluorescent intercalator from DNA, dose response, counter-screen for HCV NS3 helicase inhibitor project, biochemical, fluorescence. shares compounds with NS3 helicase inh. fluorescent intercalator displacement from DNA. IC50, µM. 120 tested, under 10 active. AID 2172, 2009
* hit, by the source's call; ? = inconclusive; nt = no result shown. Hits are enriched below; roughly 2% of the tested compounds scored in any of these assays. Unless noted, how the calls were made is not given here.

SMILES	HCV core dimer	MLLE-PAM2 inh	DNA FID counter-1	NS3 helicase inh	PABP polyA inh	eIF4H FP inh	NS3 helicase cf	DNA FID counter-2	others
CCN(CC)C(=O)c1[nH]cnc1C(=O)NC1CCN(C(=O)OC(C)(C)C)CC1	nt	9.7	nt	nt	nt	nt	nt	nt
NNC(=S)Nc1cccc(-c2n[nH]c(=S)o2)c1	3.6	-0.8	-24.9	36.8*	28.9	29.8	2.5	-9.1
CCn1cc(CNC(=O)c2ccc(Cl)c([N+](=O)[O-])c2)c(C)n1	1.8	14.6	-7.5	36.0*	5.1	-0.8	-13.3	1.2
O=C(NCC(=O)N1CCN(C(c2ccccc2)c2ccccc2)CC1)c1ccccc1Br	nt	-9.8	nt	nt	nt	nt	nt	nt
COc1ccc(Cc2nnc(NC(=O)c3ccc(F)cc3)s2)cc1OC	-9.2	-7.1	-28.5	47.0*	-2.6	2.0	-11.5	-3.8
CC1=NN(c2ccc(C(=O)O)cc2)C(=O)/C1=C/c1ccc(-c2ccccc2F)o1	9.3	33.2	-8.0	39.2*	18.3	28.3	-7.4	2.9
O=C(/C=C/c1ccco1)NC(=S)Nc1cccc(C(=O)O)c1	9.3	20.3	-12.7	52.1*	72.0*	86.3*	30.1	10.8
O=C(CSc1nc2ccccc2n1Cc1ccccc1)N/N=C/c1ccccc1C(=O)O	12.7	-25.2	-40.0	24.4	5.3	0.0	nt	nt
CCN(CC)c1ccc(N=C2C(=O)Nc3ccccc32)cc1	0.4	0.5	-9.1	44.7*	7.1	9.4	19.0	22.0
COCCNC(=S)N/N=C1\CC(C)CC(C)(C)C1 (centres undefined)	-2.8	19.4	5.8	-3.3	4.7	-3.9	nt	nt
CSc1cccc(NS(=O)(=O)c2cc(Br)cnc2N)c1	1.7	17.4	9.8	-9.6	nt	nt	nt	nt
N#C/C(=C\c1ccc(O)c(O)c1)S(=O)(=O)c1ccccc1	-6.2	-79.2	-11.9	37.6*	10.3	1.8	58.3*	17.0	DNA FID DR=>79.4
O=C(NC(=S)NNC(=O)c1ccccc1O)c1ccc([N+](=O)[O-])cc1	-1.1	40.5*	-1.9	36.2*	-12.5	3.3	-12.5	16.9
Cc1cccc(NC2CNC(=O)NC2=O)c1 (centres undefined)	nt	-0.7	nt	nt	nt	nt	nt	nt
Cc1ccc(-c2nn(-c3ccccc3)cc2/C=C2\SC(=S)N(CC(=O)O)C2=O)cc1	20.6	10.8	-23.2	47.0*	16.0	0.8	60.8*	45.9*
OC(CNC1Cc2ccccc2C1)COc1ccc(F)cc1 (centres undefined)	1.2	8.6	18.8	37.1*	3.6	-1.4	0.2	27.4
COc1ccc(-c2ccc(-c3noc(-c4ccccc4C)n3)c(OC)n2)cc1	6.3	-21.7	-2.6	-0.4	44.9	43.7	nt	nt
CCCCOc1ccc(C2C(C(=O)c3ccc(C)o3)=C(O)C(=O)N2Cc2ccco2)cc1 (centres undefined)	36.4	-11.0	-46.1	68.8*	0.7	4.3	134.6*	-48.9	DNA FID DR=>79.4
Cc1ccc(-c2cc(-c3ccco3)c(C#N)c(=O)[nH]2)cc1	14.5	-79.0	-27.1	42.0*	?	?	26.5	-0.9
Cc1c(C(=O)NCc2ccc(Cl)c(Cl)c2)sc(=O)n1Cc1ccc(C(=O)N(C)C)cc1	nt	-9.2	nt	nt	nt	nt	nt	nt
CC1(C(=O)NS(=O)(=O)c2ccc(Cl)s2)CCN1C(=O)c1ccc(C2CCCCC2)cc1 (centres undefined)	nt	7.4	nt	nt	nt	nt	nt	nt
COc1ccc(C(=O)Nc2ccccc2C(=O)O)cc1Cl	-4.6	-10.0	-35.9	39.1*	4.9	-1.2	30.4	8.8
Cc1ccc(S(=O)(=O)NN=C(c2ccccc2)c2cccs2)cc1	nt	14.1	nt	nt	nt	nt	nt	nt
CN(C)c1ccc(/C=C/c2ccc3c4ccccc4ccc3[n+]2-c2ccccc2)cc1	nt	-107.1	78.4*	62.7*	-3.3	12.8	90.6*	101.0*
Clc1ccc(C2Nc3cccc4cccc(c34)N2)cc1	18.1	18.3	-8.2	69.2*	55.1*	85.5*	-28.4	26.4
SMILES	HCV core dimer	MLLE-PAM2 inh	DNA FID counter-1	NS3 helicase inh	PABP polyA inh	eIF4H FP inh	NS3 helicase cf	DNA FID counter-2	others
Cc1cc(NC(=O)COc2ccc3ccccc3c2Br)no1	nt	-13.8	nt	nt	nt	nt	nt	nt
COC(=O)c1ccccc1NC(=O)CSc1nc(N)cc(N)n1	0.7	17.8	-3.1	2.5	-1.5	-4.9	nt	nt
O=c1c(-c2ccccc2)c(O)c2cccc3c2n1CCC3	-1.0	11.8	-4.3	0.0	10.6	2.5	nt	nt
Cc1cc(=O)oc(C)c1C(=O)NNC(=O)C1(C)CC1Br (centres undefined)	-7.3	-1.4	-2.6	-10.8	8.5	-15.9	nt	nt
Cc1cc(C)n(-c2ccc(C(=O)OCC(=O)Nc3ccccc3F)cc2)n1	nt	8.0	nt	nt	nt	nt	nt	nt
CCOC(=O)CC(=O)CSc1nc2c(c(-c3cccs3)c1C#N)CCC2	12.1	-8.8	-8.5	40.6*	-1.8	16.3	4.0	-3.4
Cc1ccc2[nH]c(C)c(CCNC(=O)c3c(N)no[n+]3[O-])c2c1	-3.6	10.2	-4.0	-6.8	3.5	-6.0	nt	nt
O=C(c1ccccc1)N1CCN(C(=O)c2nn3c(C(F)(F)F)cc(-c4ccco4)nc3c2Br)CC1	68.4*	-9.4	-24.6	47.3*	15.2	69.0*	-22.8	-42.6
Cc1ccc(C(=O)Nc2ccc(N3CCOCC3)nc2)cc1	-4.6	13.5	-3.8	8.6	18.6	14.4	nt	nt
CC(C(=O)O)N1C(=O)/C(=C/C=C/c2ccco2)SC1=S (centres undefined)	75.4*	15.6	-6.8	51.1*	86.8*	88.8*	81.5*	1.6
Cc1nn(Cc2ccc(Cl)c(Cl)c2)c(C)c1NC(=O)c1cc(-c2ccco2)on1	14.5	-26.4	-42.2	39.9*	-4.9	16.8	-8.8	-54.5
COc1ccc2ccccc2c1C(=O)/C=C\c1ccoc1	21.4	11.5	-19.7	54.8*	-7.4	87.3	9.2	4.0
CC[C@@H](C)[C@H](NC(=O)Cc1c(C)c2c(cc(C)c3c(C)c(C)oc32)oc1=O)C(=O)O	nt	-9.2	-31.6	36.7*	19.7	-10.6	10.3	-23.8
CCOc1ccc(OCCC(=O)OCC(=O)NC(C)c2ccccc2)cc1 (centres undefined)	-2.9	-19.8	nt	nt	nt	nt	nt	nt
